Screening data from PubChem BioAssay.
The list is not random: actives were taken first. Their share in the collection is about 1.8%.
Hck Nef HTS = human Hck-Nef kinase inhibition; P08631; Recombinant Hck-YEEI plus Nef, Z-Lyte FRET kinase assay; inhibition, % at 20 µM; 220,000 compounds, 0.68% hits;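 active = Hck-Nef kinase inhibition above about 50%, limit read from the data; inactive = inhibition below that limit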
Target sequence (P08631 whole entry, looked up): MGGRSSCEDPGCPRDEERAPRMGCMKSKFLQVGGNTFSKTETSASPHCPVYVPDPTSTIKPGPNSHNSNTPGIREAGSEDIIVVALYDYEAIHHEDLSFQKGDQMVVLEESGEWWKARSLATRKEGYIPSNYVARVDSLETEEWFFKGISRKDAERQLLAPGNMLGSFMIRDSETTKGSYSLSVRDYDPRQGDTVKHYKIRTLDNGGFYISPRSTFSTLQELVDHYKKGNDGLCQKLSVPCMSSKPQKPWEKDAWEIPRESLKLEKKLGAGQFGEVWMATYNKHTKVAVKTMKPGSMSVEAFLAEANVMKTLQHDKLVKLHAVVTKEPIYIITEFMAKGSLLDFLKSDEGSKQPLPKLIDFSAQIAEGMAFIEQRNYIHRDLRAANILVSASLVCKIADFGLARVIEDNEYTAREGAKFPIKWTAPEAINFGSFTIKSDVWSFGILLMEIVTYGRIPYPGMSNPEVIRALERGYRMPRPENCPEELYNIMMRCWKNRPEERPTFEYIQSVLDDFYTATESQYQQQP
Runt-SMMHC FRET = blocks binding of human RUNX1 Runt domain to CBFb-SMMHC; Cerulean-Runt/Venus-CBFb-SMMHC FRET ratio 530/480, 1 h; 220,000 compounds, 0.74% hits; inhibition, % at 20 µM; Q01196+Q13951;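 active = mean inhibition across duplicate retests at 20 µM reaching about 50%, limit read from the data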;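 also: inhibitors lower the FRET ratio by blocking Runt binding to CBFb-SMMHC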
Runt-CBFb FRET = Runt domain-CBFb interaction inhibition | inhibition, % at 20 µM | 220,000 compounds, 0.46% hits | Cerulean-Runt/Venus-CBFb FRET ratio 530/480, 1 h | AID 1496 | Q01196+Q13951;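 active = inhibition over about 50% at 20 µM in the single-dose screen, limit read from the data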
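Assay system: Cerulean-Runt domain / Medium: Tris 50 mM pH 7.5, KCl, K2SO4, 0.01% BSA / Timing: protein complex preformed 1 h, compound exposure 1 h, room temperature, dark / Measured by: FRET, excitation 422 nm, emission at 530 and 480 nm / Evaluation: loss of energy transfer signal / Control set: 5 µM unlabeled CBFb as full-inhibition high control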
RanGTP-Impb inh = inhibitors of RanGTP-importin-beta interaction, primary screen, biochemical, FRET, CFP-Ran, YFP-importin-beta, homogeneous; AID 2216; inhibition, % (test concentration not listed); cell-free CFP-Ran/YFP-importin-beta FRET ratio; 300,000 compounds, 1.1% hits;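 active = more than half of the replicate wells show a fall in the fluorescence ratio signal beyond about 16%, limit read from the data, passing the limit was not always enough; inconclusive = exactly half of the replicate wells pass the set limit; inactive = fewer than half of replicates pass the limit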
Numbers stand for hits; i = inactive; ? = inconclusive; nt = not tested or not shown.

SMILES | Hck Nef HTS | Runt-SMMHC FRET | Runt-CBFb FRET | RanGTP-Impb inh
COC(=O)C1=C(C)NC(=O)NC1c1ccc(OC(=O)c2ccco2)cc1 (stereo unspecified) | i | i | i | i
N#CC(C#N)=C1C=C2C=C(N3CCCCC3)CCC2CC1 (stereo unspecified) | i | 77 | i | nt
CCCn1c(=N)c(C#N)cc2c(=O)n3cccc(C)c3nc21 | i | nt | nt | 148
Cc1cccn2c(=O)c3cc(C#N)c(=N)n(CCN4CCOCC4)c3nc12 | i | 94 | 76 | 87
COc1ccc(-c2cn3nc(SCC(=O)NCC4CCCO4)ccc3n2)cc1 (stereo unspecified) | nt | nt | nt | i
CC(C)C(=O)N(c1cc2sc(=O)oc2c2ccccc12)S(=O)(=O)c1cccs1 | i | nt | i | i
Cn1c(C(=O)NCC2CCCO2)cc2c(=O)n3ccccc3nc21 (stereo unspecified) | i | 61 | i | i
COc1cccc(C(=O)OCCCOC(=O)c2cccc(OC)c2OC)c1OC | nt | nt | nt | i
Cc1oc2c(CN3CCCC3)c(O)ccc2c(=O)c1Oc1ccccc1Br | i | i | i | i
CCCn1c(NC(=O)c2ccccc2)nc2ccccc21 | i | i | i | i
Cc1cccc(NC(=O)CSc2cc(C)c(C#N)c3nc4ccccc4n23)c1 | i | 80.2 | i | i
Oc1c(/C=N/c2ccccn2)sc2ccccc12 | i | i | i | 23
Cc1oc(S(=O)(=O)N2CCCCC2)cc1NC(=O)Nc1ccc(F)cc1 | i | i | i | i
O=c1ccc(-c2ccc(S(=O)(=O)NCC3CCN(Cc4ccccc4F)CC3)s2)n[nH]1 | nt | nt | nt | i
Cc1[nH]ccc(=O)c1Oc1ncc(C(F)(F)F)cc1Cl | i | i | i | i
COC(=O)C1=C(C)N=C2SC(C#N)=C(N)N2C1c1cccc(OC)c1 (stereo unspecified) | i | i | i | ?
O=[N+]([O-])c1cccc(-c2cn3nc(-c4ccccc4)c(-c4ccccc4)nc3n2)c1 | i | i | i | 70
Cc1cccn2c(=O)c3cc(C(=O)NC4CCCCC4)c(=N)n(CCN4CCOCC4)c3nc12 | i | 127.7 | 97.1 | 112.7
Cn1c(/C=C(\C#N)C(N)=S)ccc1-c1ccc(Br)cc1 | i | 92 | 89 | nt
COC(=O)c1ccc2[nH]c(C)c(CN3CCCC3)c(=O)c2c1 | i | 64.0 | i | i
CCN(CC)c1ccc(/C=C(/C#N)C(=O)NC(C)C)o1 | i | i | i | i
Cc1onc(-c2ccccc2Cl)c1C(=O)Nc1sc2c(c1C#N)CCC2 | i | i | i | 45
O=C(O)CCC(=O)N1CCN(c2nc(-c3ccccc3Cl)c3cc(Br)ccc3n2)CC1 | i | 85 | i | 31
O=C(NC1CCCC1)C1CCN(C(=O)c2cc(Cl)ccc2Cl)CC1 | nt | nt | nt | i
CCOC(=O)c1ccc(NC(=S)N(CCN2CCCCCC2)Cc2cccs2)cc1 | i | i | i | i
SMILES | Hck Nef HTS | Runt-SMMHC FRET | Runt-CBFb FRET | RanGTP-Impb inh
CCOC(=O)c1ccc(NC(=O)c2cccc3c2C(=O)N(CC2CCCO2)C3)cc1 (stereo unspecified) | nt | nt | nt | i
CC1CN(c2nc3ccccn3c(=O)c2/C=C(\C#N)C(N)=O)CC(C)O1 (stereo unspecified) | i | i | 94 | i
Cc1nn(-c2ccccc2)c(N)c1C1(O)C(=O)N(C(C)C)c2ccccc21 (stereo unspecified) | i | i | i | i
COc1ccc(S(=O)(=O)N(Cc2ccccc2)Cc2nc3ccccc3c(=O)[nH]2)cc1 | i | i | i | i
CCCCNC(=O)c1cn(CC(C)C)c(=O)c2c1c1ccccc1n2C | nt | nt | nt | i
NC(=O)C1CCCN(Cc2c(C(=O)N3CCc4ccccc4C3)nc3ccc(Cl)cn23)C1 (stereo unspecified) | nt | nt | nt | i
CCCCCCCC(=O)Oc1ccc(C(=O)Nc2cc(C)on2)cc1 | nt | nt | nt | i
Oc1ccc(-c2csc(-c3ccccc3)n2)cc1O | i | 52.3 | i | i
CCc1cc2c3c(c(=O)oc2cc1O)CCCC3 | 91 | 144 | 96 | ?
CCN1CCN(C(=S)c2ccc(Br)cc2)CC1 | i | i | i | i
N#CC1=C(N)C(C#N)(C#N)[C@H](c2ccoc2)[C@H]2CN(Cc3ccccc3)CC=C12 | i | 57.4 | i | 107.3
CCOc1ccc2nc3cc(NCc4ccc(OC)cc4)ccc3c(N)c2c1 | nt | nt | nt | 26.7
COc1ccc(/C=C2\N=C(c3ccccc3)N(c3ccc(C(=O)O)cc3)C2=O)cc1OC | i | i | i | 25.8
CCCn1c(SCC(=O)NCc2ccccc2)n[nH]c1=O | i | i | i | i
Cc1cccc(NC(=O)COc2ccc(/C=C\c3[nH]c(=O)[nH]c(=O)c3[N+](=O)[O-])cc2)c1 | 62 | i | i | i
COc1ccc(C2OC34CCCCC3C(C#N)(C#N)C2(C#N)C(=N)O4)cc1 (stereo unspecified) | i | 76.8 | i | 43.3
COc1ccc(OC)c(C2C(C(=O)Nc3nc4ccccc4s3)=C(C)NC3=C2C(=O)CCC3)c1 (stereo unspecified) | i | 142 | i | i
